Published values collected from several papers.
Compare with care: the assays were run in different laboratories.
Target: Tyrosine-protein kinase Srms (SRMS, Homo sapiens, UniProt Q9H3Y6)

| SMILES | observed | method | tested at | remaining binding |
| --- | --- | --- | --- | --- |
| O=C(NCCCN1CCOCC1)c1ccc(Nc2nccc(-c3cc4ccccc4s3)n2)cc1 | binding | competition with immobilised ligand | 1 µM | 100% |
| O=C(Nc1c[nH]nc1C(=O)NC1CCNCC1)c1cc(F)cc(F)c1 | binding | competition with immobilised ligand | 1 µM | 84% |
| N[C@H]1CCN(c2nccc(-c3cnn4ncccc34)n2)C1 | binding |  | 1 µM | 88% |
| COc1cc(-c2cn(C3CCc4ccccc4N(CC(F)(F)F)C3=O)nn2)ccc1-n1ccc(C)n1 (stereo not shown) | cell-free assay | competition with immobilised ligand | 1 µM | 84% |
| COc1ccnn2ncc(-c3ccnc(N(C)C)n3)c12 | binding |  | 1 µM | 78% |
| COc1cnc(Nc2cccc(S(N)(=O)=O)c2)nc1N1CCN(c2ccccc2)C(=O)C1 | binding | competition with immobilised ligand | 1 µM | 90% |
| C[C@@H](c1ccc(-n2cnc3c(N)ncnc32)cc1)N1CCc2nn(C)c(Cc3ccccc3)c2C1=O | binding | competition with immobilised ligand | 0.1 µM | 44% |
| O=C(c1ccc(Nc2nccc(-c3cc4ccccc4s3)n2)cc1)N1CCC(N2CCCC2)CC1 | binding | competition with immobilised ligand | 1 µM | 73% |
| O=C(Nc1cccnn1)N1CC(C/C=C/c2cncc(Oc3ccc(C(F)(F)F)cn3)n2)C1 | cell-free assay | competition with immobilised ligand | 1 µM | 67% |
| Nc1ncc2c(n1)-c1c([nH]c3ccc(C#CC4CC4)cc13)CCCC2 | binding | competition with immobilised ligand | 1 µM | 92% |
| N#CC1(c2ccccn2)CCN(Cc2cc(C(=O)N3CCCC3)c(=O)n3ccccc23)CC1 | cell-free assay | competition with immobilised ligand | 1 µM | 100% |
| C[C@H]1CCN(c2nccc(-c3cnn4ncccc34)n2)C1 | binding |  | 1 µM | 71% |
| c1cncc(-c2cccc(Nc3nccc(NC4CCCCC4)n3)c2)c1 | binding | competition with immobilised ligand | 10 µM | 71% |
| CCCOc1ccc([C@@H]2[C@@H](C(=O)O)[C@H](c3ccc4c(c3)OCO4)CN2CC(=O)Nc2c(CC)cccc2CC)cc1 | cell-free assay | competition with immobilised ligand | 1 µM | 90% |
| CN(C)c1nccc(-c2cnc3ncccn23)n1 | binding |  | 1 µM | 63% |
| O=C(Nc1cccnn1)N1CCC(=Cc2cccc(Oc3ccc(C(F)(F)F)cn3)c2)CC1 | cell-free assay | competition with immobilised ligand | 1 µM | 95% |
| CN(c1nccc(-c2cnn3ncccc23)n1)C1CC1 | binding |  | 1 µM | 100% |
| O=C(c1ccc(Nc2ncc(Cl)c(-c3cc4ccccc4s3)n2)cc1)N1CCC(N2CCCC2)CC1 | binding | competition with immobilised ligand | 1 µM | 81% |
| Cc1cnn2ncc(-c3ccnc(N(C)C)n3)c2c1 | binding |  | 1 µM | 100% |
| COc1cnc(Nc2cccc(S(N)(=O)=O)c2)nc1N1CCN(c2ccccc2)CC1 | binding | competition with immobilised ligand | 1 µM | 83% |
| CN(C)c1ncc(F)c(-c2cnn3ncccc23)n1 | binding |  | 1 µM | 81% |
| CS(=O)(=O)NCC[C@H](NC(=O)c1cncc2c1cnn2-c1ccc(F)cc1)c1ccnc(S(C)(=O)=O)c1 | cell-free assay | competition with immobilised ligand | 1 µM | 83% |
